# Several values for one entry are separate records, joined by “and”; a condition that tells them apart may be missing. Identical values can stand only once.
# System: U2OS
# Experiment: Multiplex assay against U2OS
# Format: toxicity, cell-based
# Conditions: human, number of replicates 2
# Outline: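 Values for tubulin, mitochondrial-mass and membrane-permeability phenotypes are per cents of cells with healthy nuclei. These cells were identified by CellPathfinder machine-learning gating of live cells that had been stained at seeding with Hoechst33342, BioTracker Green Microtubule Cytoskeleton Dye, MitoTracker Red and Annexin V Alexa Fluor 680 and imaged on a CQ1 microscope at 37°C and 5% CO2 after compound addition. The gating first set Hoechst high-intensity objects apart from normal cells, then split normal cells into healthy, pyknosed or fragmented nuclei, and pyknosed cells into mitotic or apoptotic.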
# [1] = 12 h, 1 µM, compound concentration 1 uM
# [2] = 12 h, 10 µM, compound concentration 10 uM
# [3] = 24 h, 1 µM, compound concentration 1 uM
# [4] = 24 h, 10 µM, compound concentration 10 uM
# [5] = 48 h, 1 µM, compound concentration 1 uM
# [6] = 48 h, 10 µM, compound concentration 10 uM
smiles,measurement,setting,value
CN1CCc2cc(Cl)c(O)cc2[C@@H](c2ccccc2)C1.Cl,Population Apoptotic (%),[1],100% and 36%
same,Population Healthy Nuclei (%),[1],58% and 86%
same,Population Hoechst High Intensity Objects (%),[1],0%
same,Population Membrane Permeable-Phenotype (%),[1],0%
same,Population Mitochondria Different-Phenotype (%),[1],0%
same,Population Normal (%),[1],100%
same,Population Pyknosed Nuclei (%),[1],12% and 7%
same,Population Tubulin-Different-Phenotype (%),[1],78% and 88%
same,Population Apoptotic (%),[2],50% and 29%
same,Population Fragmented Nuclei (%),[2],3% and 4%
same,Population Healthy Nuclei (%),[2],75% and 85%
same,Population Hoechst High Intensity Objects (%),[2],0%
same,Population Membrane Permeable-Phenotype (%),[2],0% and 2%
same,Population Mitochondria Different-Phenotype (%),[2],0%
same,Population Mitotic Cells (%),[2],50% and 70%
same,Population Normal (%),[2],100% and 99%
same,Population Pyknosed Nuclei (%),[2],21% and 9%
same,Population Tubulin-Different-Phenotype (%),[2],55% and 80%
same,Population Apoptotic (%),[3],28% and 33%
same,Population Healthy Nuclei (%),[3],56% and 87%
same,Population Hoechst High Intensity Objects (%),[3],0%
same,Population Membrane Permeable-Phenotype (%),[3],0% and 1%
same,Population Mitochondria Different-Phenotype (%),[3],0%
same,Population Mitotic Cells (%),[3],71% and 66%
same,Population Normal (%),[3],100%
same,Population Pyknosed Nuclei (%),[3],15% and 7%
same,Population Tubulin-Different-Phenotype (%),[3],88% and 92%
same,Population Apoptotic (%),[4],50% and 58%
same,Population Fragmented Nuclei (%),[4],5% and 3%
same,Population Healthy Nuclei (%),[4],85% and 87%
same,Population Hoechst High Intensity Objects (%),[4],0%
same,Population Membrane Permeable-Phenotype (%),[4],1%
same,Population Mitochondria Different-Phenotype (%),[4],0%
same,Population Mitotic Cells (%),[4],50% and 41%
same,Population Normal (%),[4],100% and 99%
same,Population Pyknosed Nuclei (%),[4],10% and 8%
same,Population Tubulin-Different-Phenotype (%),[4],75% and 81%
same,Population Apoptotic (%),[5],54% and 50%
same,Population Fragmented Nuclei (%),[5],8% and 3%
same,Population Healthy Nuclei (%),[5],73% and 92%
same,Population Hoechst High Intensity Objects (%),[5],1% and 0%
same,Population Membrane Permeable-Phenotype (%),[5],2% and 1%
same,Population Mitochondria Different-Phenotype (%),[5],2% and 0%
same,Population Mitotic Cells (%),[5],45% and 50%
same,Population Normal (%),[5],98% and 100%
same,Population Tubulin-Different-Phenotype (%),[5],80% and 90%
same,Population Apoptotic (%),[6],50% and 53%
same,Population Fragmented Nuclei (%),[6],11% and 3%
same,Population Healthy Nuclei (%),[6],79% and 88%
same,Population Hoechst High Intensity Objects (%),[6],0%
same,Population Membrane Permeable-Phenotype (%),[6],0% and 2%
same,Population Mitochondria Different-Phenotype (%),[6],1% and 0%
same,Population Mitotic Cells (%),[6],50% and 46%
same,Population Normal (%),[6],100%
same,Population Pyknosed Nuclei (%),[6],9% and 7%
same,Population Tubulin-Different-Phenotype (%),[6],87%
C=CC(=O)Nc1ccc2[nH]c(=O)n(C3CCN(Cc4ccc(-c5ccc6c(c5)NC(=O)CO6)cc4)CC3)c2c1 [RL2578],Population Fragmented Nuclei (%),[1],5% and 4%
same,Population Healthy Nuclei (%),[1],66% and 83%
same,Population Hoechst High Intensity Objects (%),[1],0%
same,Population Mitochondria Different-Phenotype (%),[1],4% and 0%
same,Population Normal (%),[1],100%
same,Population Pyknosed Nuclei (%),[1],27% and 11%
same,Population Tubulin-Different-Phenotype (%),[1],58% and 84%
same,Population Apoptotic (%),[2],66%
same,Population Fragmented Nuclei (%),[2],18% and 9%
same,Population Healthy Nuclei (%),[2],57% and 80%
same,Population Hoechst High Intensity Objects (%),[2],0%
same,Population Membrane Permeable-Phenotype (%),[2],13% and 7%
same,Population Mitochondria Different-Phenotype (%),[2],13% and 30%
same,Population Mitotic Cells (%),[2],33%
same,Population Normal (%),[2],100%
same,Population Pyknosed Nuclei (%),[2],23% and 9%
same,Population Tubulin-Different-Phenotype (%),[2],31% and 46%
same,Population Apoptotic (%),[3],85% and 74%
same,Population Fragmented Nuclei (%),[3],8% and 4%
same,Population Healthy Nuclei (%),[3],75% and 86%
same,Population Hoechst High Intensity Objects (%),[3],0%
same,Population Membrane Permeable-Phenotype (%),[3],11% and 1%
same,Population Mitochondria Different-Phenotype (%),[3],8% and 2%
same,Population Mitotic Cells (%),[3],14% and 25%
same,Population Normal (%),[3],100%
same,Population Pyknosed Nuclei (%),[3],15% and 9%
same,Population Tubulin-Different-Phenotype (%),[3],76% and 87%
same,Population Apoptotic (%),[4],61% and 54%
same,Population Fragmented Nuclei (%),[4],9% and 8%
same,Population Healthy Nuclei (%),[4],54% and 78%
same,Population Hoechst High Intensity Objects (%),[4],1% and 0%
same,Population Membrane Permeable-Phenotype (%),[4],0% and 5%
same,Population Mitotic Cells (%),[4],38% and 45%
same,Population Normal (%),[4],98% and 99%
same,Population Pyknosed Nuclei (%),[4],35% and 12%
same,Population Tubulin-Different-Phenotype (%),[4],39% and 47%
same,Population Apoptotic (%),[5],83% and 70%
same,Population Healthy Nuclei (%),[5],68% and 90%
same,Population Hoechst High Intensity Objects (%),[5],0%
same,Population Membrane Permeable-Phenotype (%),[5],8% and 0%
same,Population Mitochondria Different-Phenotype (%),[5],4% and 0%
same,Population Mitotic Cells (%),[5],16% and 30%
same,Population Normal (%),[5],100%
same,Population Pyknosed Nuclei (%),[5],16% and 6%
same,Population Tubulin-Different-Phenotype (%),[5],80% and 84%
same,Population Apoptotic (%),[6],76% and 68%
same,Population Fragmented Nuclei (%),[6],13% and 10%
same,Population Healthy Nuclei (%),[6],53% and 70%
same,Population Hoechst High Intensity Objects (%),[6],0% and 1%
same,Population Membrane Permeable-Phenotype (%),[6],10% and 5%
same,Population Mitochondria Different-Phenotype (%),[6],7% and 18%
same,Population Mitotic Cells (%),[6],23% and 31%
same,Population Normal (%),[6],100% and 98%
same,Population Pyknosed Nuclei (%),[6],32% and 19%
same,Population Tubulin-Different-Phenotype (%),[6],71% and 59%
